In PubChem BioAssay:
Results filed as inconclusive are left out.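 How the source made its calls, unless noted: active means viability increase at or above a cutoff of the median across tested compounds plus 3 SD (cut at about 8.5% in these data, passing the limit was not always enough); inconclusive means some gains above the cutoff, reason not given; inactive means the rest.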

How the values were obtained:
[1] = S. cerevisiae growth inhibition in permissive medium (OD615), pilot counter-assay for S. cerevisiae lifespan shortening project, permissive growth control (AID 705;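 active means growth inhibition above 25% in both replicates, a cutoff set 3 SD above the mean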); details: OD615, 24 h, at 10 µM, stronger effect = higher value
Method in brief: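 System: S. cerevisiae with engineered DeaD lifespan system / Measured by: absorbance (optical density) at 615 nm / Read-out: reduction in yeast growth (OD615) / Times: 4 h cell pre-growth, 24 h exposure at 30 °C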

[2] = S. cerevisiae growth inhibition in restrictive medium, OD615, pilot screen, restrictive growth control, yeast lifespan reduction project (AID 706;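 active means growth inhibition above a set limit, 3 SD over mean compound inhibition, in both replicates, cut at about 43% in these data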;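 further: modified DeaD lifespan yeast strain shifted to restrictive glucose medium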); details: OD615, 48 h, at 10 µM, stronger effect = higher value
Method in brief: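 System: Engineered S. cerevisiae DeaD strain | Buffer or medium: Glucose-based CSMM-D restrictive medium | Schedule: 4 h pre-incubation, 48 h exposure at 30 °C | Technique: Optical density at 615 nm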

[3] = doxorubicin toxicity protection in MRP-1 cells – H69AR cells, CellTiter-Glo, duplicate, MRP-1 activator project, pilot screen (AID 807); details: H69AR viability with doxorubicin, CellTiter-Glo luminescence; at 10 µM; stronger effect = higher value;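 further: compound pretreatment 18-22 h then 72 h combined with doxorubicin; 0% = doxorubicin alone and 100% = vehicle without doxorubicin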
[4] = viability of HCT116 without oncogenic beta-catenin – human colon tumor cells, pilot screen (AID 823;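 active means cell viability at or below a set limit in both duplicate runs, the limit being the all-compound median minus 4 SD, cut at about 23% in these data, passing the limit was not always enough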;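 further: 0% = wells killed by 20 µM Hyamine and 100% = untreated DMSO cell wells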); details: HCT116 beta-catenin knockout viability, CellTiter-Glo, 60 h; at 10 µM; stronger effect = lower value
[5] = viability of PTEN-null HCT116 cells – cell-based, HCT116 clonal line, CellTiter-Glo, pilot screen (AID 824;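 active means viability at or below 27.92% in each of two runs, the all-compound median minus 4 SD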;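 further: 0% = 20 µM Hyamine control and 100% = vehicle cell control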); details: HCT116 PTEN-deleted viability, 60 h, at 10 µM, stronger effect = lower value
[6] = RAM pathway blockade in budding yeast – dse1pr::URA3 reporter, 5-FOA selection, pilot screen (AID 869;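 active means inhibition over a set limit, the all-compound mean plus 3 SD, in both replicate runs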;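 further: 0% = DMSO wells with no growth and 100% = 10 µM 1-NA-PP1 with full growth; RAM network block rescues cells from 5-FOA so hits raise OD615 growth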); details: S. cerevisiae dse1pr::URA3 5-FOA growth, OD615, 2 d; at 10 µM; stronger effect = higher value; strain carries analog-sensitive mutant Cbk1 kinase
[7] = RAM signaling pathway blockade in yeast – S. cerevisiae, Pdr1DBD-CYC8 efflux-inhibited sensitized strain, primary screen (AID 1298;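 active means RAM network inhibition above 8.4% in each of two replicates, 3 SD over the compound average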;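 further: 0% = DMSO untreated cells without growth and 100% = 10 µM 1-NA-PP1 full growth; higher means more yeast growth rescued from 5-FOA killing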); details: S. cerevisiae cbk1-as DSE1-URA3 strain, 5-FOA growth OD615, 2 d; at 50 µM; stronger effect = higher value

Cc1ccc(NC(=O)c2c(O)c3ccccc3n(C)c2=O)nc1
inactive: growth inhibition [1] -3.92% | growth inhibition [2] 9.36% | viability increase [3] -5.52% | viability [4] 75.3% | viability [5] 70.2% | inhibition [6] 0.36% | RAM network inhibition [7] -1.46%

COC(=O)c1c(S(N)(=O)=O)c2ccccc2n1C
inactive: growth inhibition [1] -2.33% | growth inhibition [2] 2.71% | viability increase [3] -1.28% | viability [4] 100% | viability [5] 102% | inhibition [6] 1.06% | RAM network inhibition [7] 4.32%

COc1cc(NC(=O)COc2ccc(F)cc2)nc(OC)n1
inactive: growth inhibition [1] -2.6% | growth inhibition [2] 11.7% | viability increase [3] -3.92% | viability [4] 101% | viability [5] 101% | inhibition [6] 1.72% | RAM network inhibition [7] 1.08%

CCc1cc2c(=O)c(Oc3ccccc3F)c(C)oc2c(CN(C)C)c1O
inactive: growth inhibition [1] -5.07% | growth inhibition [2] 9.37% | viability increase [3] -7.21% | viability [4] 95.2% | viability [5] 89.1% | inhibition [6] 3.73% | RAM network inhibition [7] 6.03%

Nc1ccc(-c2nc3ccc(N)cc3o2)cc1
inactive: growth inhibition [1] 0.07% | growth inhibition [2] 7.21% | viability increase [3] -1.18% | viability [4] 100% | viability [5] 86.8% | inhibition [6] 3.98% | RAM network inhibition [7] 6.51%

c1ccc(-c2ccc(-c3nc(-c4ccncc4)no3)cc2)cc1
inactive: growth inhibition [1] 14.4% | growth inhibition [2] 14.4% | viability increase [3] 2.99% | viability [4] 66.4% | viability [5] 82.5% | inhibition [6] 1.32% | RAM network inhibition [7] 2.1%

CCN(Cc1ccccc1)C(=O)Cn1cc2c(n1)CCCC2
inactive: growth inhibition [1] -5.23% | growth inhibition [2] -2.12% | viability increase [3] 1.91% | viability [4] 94% | viability [5] 92.5% | inhibition [6] 2.06% | RAM network inhibition [7] -1.27%

COc1ccc(N(CC(=O)N2CC=C(c3ccccc3)CC2)S(=O)(=O)c2c(C)noc2C)cc1
inactive: growth inhibition [1] -3.14% | growth inhibition [2] 1.52% | viability increase [3] -4.79% | viability [4] 98.1% | viability [5] 97.2% | inhibition [6] 1.41% | RAM network inhibition [7] 2.09%

CCC(C)NC(=O)CS(=O)Cc1nc(-c2ccccc2C)oc1C (stereo unspecified)
inactive: growth inhibition [1] 1.69% | growth inhibition [2] 12.7% | viability increase [3] -2.38% | viability [4] 96.1% | viability [5] 95.2% | inhibition [6] 1.9% | RAM network inhibition [7] 9.39%

Nc1c(C(=O)CCC(=O)O)oc2ccc(Cl)cc12
inactive: growth inhibition [1] 5.78% | growth inhibition [2] -0.24% | viability increase [3] -2.01% | viability [4] 100% | viability [5] 99.4% | inhibition [6] 0.635% | RAM network inhibition [7] 5.46%

CC1(C)CC(=O)c2sc(NC(=O)CN3C(=O)CCC3=O)nc2C1
inactive: growth inhibition [1] -6.85% | growth inhibition [2] 0.48% | viability increase [3] -1.54% | viability [4] 103% | viability [5] 103% | inhibition [6] 0.685% | RAM network inhibition [7] 2.38%

O=C(Nc1ccc(N2CCOCC2)c(Cl)c1)C1CCCCC1
inactive: growth inhibition [1] 1.5% | growth inhibition [2] 4.29% | viability increase [3] -2.1% | viability [4] 97.6% | viability [5] 94.8% | inhibition [6] 0.18% | RAM network inhibition [7] 3.22%

COc1ccc(C)cc1Nc1cc(C)nc2ncnn12
inactive: growth inhibition [1] -7.14% | growth inhibition [2] 0.405% | viability increase [3] -4.44% | viability [4] 95.1% | viability [5] 88.9% | inhibition [6] 1.28% | RAM network inhibition [7] -1.57%

O=C(Nc1sc2c(c1C(=O)O)CCCCC2)c1ccco1
inactive: growth inhibition [1] -3.7% | growth inhibition [2] -9.4% | viability increase [3] -1.32% | viability [4] 88.7% | viability [5] 78.5% | inhibition [6] -0.91% | RAM network inhibition [7] -1.46%

COc1ccccc1NC(=O)CSc1nc2sc(C)c(C)c2c(=O)n1Cc1ccco1
inactive: growth inhibition [1] 9.68% | growth inhibition [2] 9.95% | viability increase [3] -3.07% | viability [4] 91% | viability [5] 92% | inhibition [6] 2.17% | RAM network inhibition [7] 3.57%

COc1ccc(S(=O)(=O)NCc2cn3c(C)csc3n2)cc1F
inactive: growth inhibition [1] -21% | growth inhibition [2] -8.7% | viability increase [3] 0.05% | viability [4] 94.1% | viability [5] 93.3% | inhibition [6] 0.86% | RAM network inhibition [7] -0.48%

Cc1ccccc1OCC(O)Cn1c(NCCN(C)C)nc2c1c(=O)n(C)c(=O)n2C (stereo unspecified)
inactive: growth inhibition [1] -13.3% | growth inhibition [2] 2.24% | viability increase [3] -1.92% | viability [4] 93.5% | viability [5] 99.4% | inhibition [6] 2.01% | RAM network inhibition [7] 1.15%

CCCCSc1nc2c(c(=O)n1CC)SC(C)C2 (stereo unspecified)
inactive: growth inhibition [1] -3.78% | growth inhibition [2] 5.58% | viability increase [3] -2.43% | viability [4] 87.3% | viability [5] 87.8% | inhibition [6] 0.125% | RAM network inhibition [7] 5.53%
